Several values for one entry are separate records, joined by “and”; a condition that tells them apart may be missing. Equal values may be shown once.
Tests used:
[1] = biological target: T1, Sterol O-acyltransferase 1 (Rattus norvegicus) (UniProt O70536); assay: In vitro inhibitory activity against acyl coenzyme A:cholesterol acyltransferase (ACAT); parameters: concentration or dose not given beside the values; conditions: concentration not given here
T1 sequence (whole entry): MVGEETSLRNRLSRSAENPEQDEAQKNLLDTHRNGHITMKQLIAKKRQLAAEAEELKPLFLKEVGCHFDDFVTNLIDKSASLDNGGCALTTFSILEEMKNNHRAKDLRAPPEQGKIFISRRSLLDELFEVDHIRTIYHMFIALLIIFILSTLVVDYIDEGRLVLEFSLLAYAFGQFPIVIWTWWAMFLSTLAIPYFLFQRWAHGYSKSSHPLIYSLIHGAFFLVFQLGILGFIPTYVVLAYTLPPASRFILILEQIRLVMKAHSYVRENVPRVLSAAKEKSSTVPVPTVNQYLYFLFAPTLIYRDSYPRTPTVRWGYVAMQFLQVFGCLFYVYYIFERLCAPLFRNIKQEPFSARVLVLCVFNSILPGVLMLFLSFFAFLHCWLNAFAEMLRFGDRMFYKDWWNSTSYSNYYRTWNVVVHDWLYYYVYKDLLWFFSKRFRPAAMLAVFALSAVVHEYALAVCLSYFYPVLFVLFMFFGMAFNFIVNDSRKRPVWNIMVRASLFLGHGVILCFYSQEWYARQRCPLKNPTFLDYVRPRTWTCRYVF
How it was run: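 ACAT enzyme from rat adrenal homogenate in 0.2 M KH2PO4 buffer pH 7.4, 1000g 15 min 5 °C supernatant (microsomal fraction). Supernatant + BSA (50 mg/mL) + compound at final 5.2 μg/mL + buffer preincubated 10 min 37 °C; [14C]oleoyl-CoA (0.4 μCi) added, 30 min 37 °C. Lipids extracted, TLC; cholesteryl ester zone counted. Mean % inhibition vs no-compound control; Student's t test.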

Rattus norvegicus [2] = assay: In vivo triglyceride lowering activity dosed at 0.10 % of the diet; type: functional
How it was run: (§1)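 Male CFE or CD-1 Sprague-Dawley rats, 140-150 g; 8 per control group, 4 per test group. Compound mixed into ground chow (w/w) via MeOH-CHCl3 (1:3) solution, solvent evaporated; controls got solvent-treated chow. Fed ad libitum 5 days, food intake monitored, killed fed and bled. Serum sterols and triglycerides by adapted autoanalyzer methods; mean percent of control, Student's t test.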

Rattus norvegicus [3] = assay: In vivo sterol lowering activity dosed at 0.10 % of the diet; type: functional; how it was run: as §1
Rattus norvegicus [4] = assay: In vivo triglyceride lowering activity, dosed at 0.03 % of the diet; type: functional; how it was run: as §1
Rattus norvegicus [5] = assay: In vivo Sterol lowering activity at dose as 0.03 % of the diet.; type: functional; how it was run: as §1
Rattus norvegicus [6] = assay: In vivo Sterol lowering activity at dose as 0.01 % of the diet.; type: functional; how it was run: as §1
Rattus norvegicus [7] = assay: In vivo triglyceride lowering activity, dosed at 0.01 % of the diet.; type: functional; how it was run: as §1
Rattus norvegicus [8] = assay: In vivo Sterol lowering activity at dose as 0.10 % of the diet.; type: functional; how it was run: as §1
Rattus norvegicus [9] = assay: In vivo Triglyceride lowering activity at dose as 0.01 % of the diet; type: functional; how it was run: as §1
Rattus norvegicus [10] = assay: In vivo triglyceride lowering activity dosed at 0.05 % of the diet; type: functional; how it was run: as §1
Rattus norvegicus [11] = assay: In vivo Sterol lowering activity at dose as 0.05 % of the diet; type: functional; how it was run: as §1

inhibition [1]	Compound	serum triglycerides, percent of control (Rattus norvegicus [2])	serum sterol, percent of control (Rattus norvegicus [3])	serum sterol level, percent of control (Rattus norvegicus [5])	serum sterol, percent of control (Rattus norvegicus [6])	further results
< 46%	CCCCCCCCCC/C=C/CCCNc1ccc(C(=O)O)cc1	–	–	–	–	–
9%	C=C(CCCCCCCCCC)CCCCCNc1ccc(C(=O)OCC)cc1	<56%	<88%	–	–	–
19%	O=C(O)c1ccc(NCCCc2ccc(Cl)c(Cl)c2)cc1	63%	73%	89%	96%	serum triglycerides, percent of control (Rattus norvegicus [4]): 70%; Diet (Rattus norvegicus [7]): 79%
53%	CCOC(=O)c1ccc(N(C)CCCc2ccc(Cl)cc2)cc1	49%	–	–	–	serum sterol, percent of control (Rattus norvegicus [8]): 99%
< 22%	CCCCCCCCCCCCCNc1ccc(C(=O)OCC)cc1	<70%	91%	–	–	–
31%	CCOC(=O)c1ccc(NCCCc2ccc(C)cc2)cc1	68%	122%	103%	127%	serum triglycerides, percent of control (Rattus norvegicus [4]): 54%; Diet (Rattus norvegicus [9]): 72%
< 36%	CCCCCCCCCCCCCCCCCCCNc1ccc(C(=O)O)cc1	–	–	–	–	–
54%	CCOC(=O)c1ccc(NCCCc2ccc(OC)cc2)cc1	60%	86%	90%	97%	serum triglycerides, percent of control (Rattus norvegicus [4]): 59%; Diet (Rattus norvegicus [7]): 82%
46%	O=[N+]([O-])c1ccc(CCCNc2ccccc2)cc1	49%	–	88%	90%	serum triglycerides, percent of control (Rattus norvegicus [4]): 61%; serum sterol, percent of control (Rattus norvegicus [8]): 87%; Diet (Rattus norvegicus [7]): 90%
0%	CCCCCCCCCCCCCCCCNc1ccc(C(=O)OC)cc1	85%	97%	–	–	–
52%	CCN(CCCc1ccc(Cl)cc1)c1ccc(C(=O)O)cc1	68%	–	–	–	serum sterol, percent of control (Rattus norvegicus [8]): 83%
0%	O=C(O)c1ccc(C(=O)O)c(NCCCc2ccc(Cl)cc2)c1	51%	–	100%	102%	serum triglycerides, percent of control (Rattus norvegicus [4]): 57%; serum sterol, percent of control (Rattus norvegicus [8]): 103%; Diet (Rattus norvegicus [7]): 72%
< 29%	CCCCCCCCCCCCCNc1ccc(C(=O)O)cc1	–	–	–	–	–
< 62%	CCOC(=O)c1ccc(NCCCCCCCCCC/C=C/c2cccs2)cc1	–	–	–	–	–
79%	CCOC(=O)c1ccc(NCCCc2cccc(Cl)c2)cc1	56%	80%	88%	93%	serum triglycerides, percent of control (Rattus norvegicus [4]): 65%; Diet (Rattus norvegicus [9]): 65%
50%	CCOC(=O)c1ccc(NCCCc2cccc(F)c2)cc1	37%	77%	88%	91%	serum triglycerides, percent of control (Rattus norvegicus [4]): 55%; Diet (Rattus norvegicus [9]): 78%
52%	CCOC(=O)c1ccc(NC(=O)/C=C/c2ccc(OC)cc2)cc1	–	–	–	–	–
18% and 19%	O=C(O)c1ccc(NCCCc2ccc(Cl)cc2)cc1 [listing 1 of 2 here]	–	–	–	–	–
–	O=C([O-])c1ccc(NCCCc2ccc(Cl)cc2)cc1.[Na+]	52%	84%	92%	94%	serum triglycerides, percent of control (Rattus norvegicus [4]): 60%; Diet (Rattus norvegicus [7]): 72%
42%	CCOC(=O)c1ccc(NCCCc2ccc(Cl)cc2)cc1	52%	76%	89%	90%	–
14%	O=C(O)c1ccc(NCCCCCCCc2ccccc2)cc1	<71%	91%	–	–	Diet (Rattus norvegicus [10]): <61%; Diet (Rattus norvegicus [11]): 96%

inhibition [1]	Compound	serum triglycerides, percent of control (Rattus norvegicus [2])	serum sterol, percent of control (Rattus norvegicus [3])	serum sterol level, percent of control (Rattus norvegicus [5])	serum sterol, percent of control (Rattus norvegicus [6])	further results
< 60%	CCCCCCCCCCCCCCCCCCNc1ccc(C(=O)O)cc1	–	–	–	–	–
< 40%	CCOC(=O)c1ccc(NCCCCCCCCCCCCc2cccs2)cc1	<46%	103%	–	–	–
0%	COc1ccc(CCC(=O)Nc2ccc(C(=O)O)cc2)cc1	–	–	–	–	–
18%	O=C(O)c1ccc(NCCCc2cccc(Br)c2)cc1	60%	80%	91%	92%	serum triglycerides, percent of control (Rattus norvegicus [4]): 67%; Diet (Rattus norvegicus [9]): 63%
48%	CCOC(=O)c1ccc(N(CC)CCCc2ccc(Cl)cc2)cc1	67%	–	–	–	serum sterol, percent of control (Rattus norvegicus [8]): 86%
< 57%	CCCCCCCCc1ccc(CCCNc2ccc(C(=O)OCC)cc2)s1	<46%	<83%	–	–	–
–	CCCCCCNc1ccc(C(=O)O)cc1	–	–	–	–	serum sterol, percent of control (Rattus norvegicus [8]): 94%
20%	COc1ccc(/C=C/C(=O)Nc2ccc(C(=O)O)cc2)cc1	–	–	–	–	–
–	CCCCCCCCCCCCCCCCCNc1ccc(C(=O)OCC)cc1	–	111%	–	–	–
–	O=C(O)c1ccc(NCCCc2ccc(Cl)cc2)cc1 [listing 2 of 2 here]	50%	72%	94%	94%	serum triglycerides, percent of control (Rattus norvegicus [4]): 54%; Diet (Rattus norvegicus [7]): 70%
62%	CCOC(=O)c1ccc(NCCCc2c(Cl)cccc2Cl)cc1	64%	–	–	–	serum sterol, percent of control (Rattus norvegicus [8]): 92%
< 59%	CCCCCCCCCCCc1nc(CNc2ccc(C(=O)OCC)cc2)c[nH]1	83%	100%	–	–	–
63%	CCOC(=O)c1ccc(NCCCCCCc2cccs2)cc1	–	–	–	–	–
< 53%	CCCCCCCCCCCCCCCCNc1ccc(C(=O)O)cc1	–	–	–	–	–
15% and 13%	O=C(O)c1ccc(NCc2ccc(Cl)cc2)cc1	–	–	–	–	–
< 47%	CCOC(=O)c1ccc(NCCCCCCCCCC/C=C\c2cccs2)cc1	72%	<82%	–	–	–
26%	O=C(O)c1ccc(NC/C=C/c2ccc(Cl)cc2)cc1	54%	–	92%	83%	serum triglycerides, percent of control (Rattus norvegicus [4]): 48%; serum sterol, percent of control (Rattus norvegicus [8]): 90%; Diet (Rattus norvegicus [7]): 95%
< 44%	C=CCCCCCCCC/C=C/CCCNc1ccc(C(=O)O)cc1	–	–	–	–	–
24%	CN(CCCc1ccc(Cl)cc1)c1ccc(C(=O)O)cc1	74%	–	–	–	serum sterol, percent of control (Rattus norvegicus [8]): 107%
33%	CCOC(=O)c1ccc(NCc2ccc(Cl)cc2)cc1	50%	84%	86%	94%	serum triglycerides, percent of control (Rattus norvegicus [4]): 53%; Diet (Rattus norvegicus [7]): 78%
< 21% and 17%	CCCCCCCCCCCCNc1ccc(C(=O)O)cc1	–	–	–	–	–
